Kir21 block: inhibitors of mouse Kir2.1 inward-rectifier potassium channel | P35561 | HEK293-Kir2.1, FluxOR thallium flux fluorescence; hits give low values | B-score at 10 µM | hit rate 0.85% among 310,000;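 active means fluorescence ratio B-score at or below minus 3 SD of library scores, with starting-brightness B-score within 2 SD, cut at about -4.2 in these data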;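 further: channel flux triggered by added potassium and thallium sulfate stimulus; B-score of peak minus minimum fluorescence over baseline after thallium stimulus; more negative B-score means stronger Kir2.1 block with less thallium influx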
KCNK9 inh: inhibitors of human KCNK9 two-pore domain potassium channel | hit rate 1.2% among 310,000 | B-score at 10 µM | HEK293 KCNK9, FluxOR thallium flux fluorescence; hits give low values | Q9NPC2 | AID 488922;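 active means ratio B-score over 3 SD below the library mean, with starting fluorescence within 5 SD of its mean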;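 further: negative B-score means less thallium flux so channel inhibition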
hERG rescue: hERG (human) protection from proarrhythmic block. Q12809. CHO-hERG, FluxOR thallium flux, dofetilide IC70 present. activation (rescue from dofetilide block), less the hit threshold, % at 10 µM. hit rate 0.51% among 310,000;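 active means activation above the mean of controls blocked by dofetilide plus 5 SD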;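 further: thallium influx through hERG after potassium depolarization seen as dye fluorescence rise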
KCNK3 block: human KCNK3 channel inhibition, primary screen; B-score at 10 µM; CHO-KCNK3 thallium flux, FluxOR fluorescence; hits give low values; hit rate 0.84% among 340,000;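 active means B-score under library mean minus 4 SD, starting fluorescence ratio at most library mean plus 5 SD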;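 further: more negative B-score means stronger inhibition of thallium flux through KCNK3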
KCNQ1 act: potentiators or activators of human KCNQ1 potassium channel; B-score at 10 µM; hit rate 0.35% among 310,000; CHO-K1 KCNQ1, thallium flux FluxOR fluorescence; hits give high values; AID 2648;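 active means fluorescence ratio B-score, a plate-corrected score, at least three library SD, with initial intensity B-score within 5 SD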
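Assay system: stable KCNQ1 CHO-K1 line; medium: assay buffer, equal DMSO in all wells; timing: 90 min dye loading and 20 min compound exposure, both at room temperature; technique: kinetic FluxOR thallium fluorescence, 10-s 1-Hz baseline, 110-s post-stimulus read; read-out basis: B score of baseline-normalized fluorescence ratio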
KCNQ1 block: human KCNQ1 channel inhibition. B-score at 10 µM. P51787. CHO-K1 KCNQ1, FluxOR thallium flux fluorescence; hits give high values. hit rate 1.3% among 310,000. AID 2642;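 active means compounds whose thallium flux B-score, printed positive for inhibition, exceeds three library SD while starting fluorescence stays within three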;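 further: channel opened by potassium depolarization with thallium stimulus after 20 min compound exposure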
KCNK9 block conf: confirmation of human KCNK9 potassium channel inhibitors. shares compounds with KCNK9 inh. HEK293 KCNK9 cells, FluxOR thallium flux fluorescence. inhibition, % at 10 µM. hit rate 43% among 4,900;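 active means thallium signal inhibited by more than 5 SD of the compound-free buffer control wells, on both duplicate plates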;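 further: 0% = assay buffer control wells without compound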
Kir21 sel: tests whether KCNK9 modulators also affect mouse Kir2.1 | shares compounds with KCNK9 inh | Kir2.1 cells, FluxOR thallium flux fluorescence | inhibition, % at 10 µM | hit rate 4% among 4,900;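 active means thallium signal drop more than 5 SD beyond the mean of the no-compound control wells, seen in both duplicate plates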;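 further: signal is fluorescence rise after thallium addition divided by baseline fluorescence; plate controls were assay buffer only for no effect and full block by chlorpromazine control for full effect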
KCNK9 uninduced: second counter-screen for KCNK9 modulators: effect in non-induced cells; hit rate 40% among 4,900; non-induced KCNK9-HEK293, FluxOR thallium flux; inhibition, % at 10 µM; shares compounds with KCNK9 inh;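 active means thallium signal drop beyond 5 SD of the untreated control mean, on both duplicate plates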;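 further: plate controls were buffer only IC0 wells for no effect and SID17386958 at its maximal inhibitory level for full effect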
The depositor's hits bear a star; i = inactive; / = no result given. An excerpt weighted towards active compounds, which were near 3.8% of everything screened.

SMILES	Kir21 block	KCNK9 inh	hERG rescue	KCNK3 block	KCNQ1 act	KCNQ1 block	KCNK9 block conf	Kir21 sel	KCNK9 uninduced
O=S(=O)(Nc1nc2ccccc2nc1Nc1cccc(S(=O)(=O)N2CCCCC2)c1)c1ccccc1	-4	i	-21	i	i	i	i	i	25%*
CCN(CC)CCOc1ccc(/C(=C(\Cl)c2ccccc2)c2ccccc2)cc1	-0.84	i	-34	i	i	11*	i	i	i
O=C(CCc1nc2ccccc2s1)OCc1ccccc1	-0.91	i	-3	i	i	i	i	i	i
CN(CC(=O)Nc1ccc(F)cc1)C(=O)CCc1ccccc1	2.9	i	-4	i	i	i	/	/	/
Cc1ccc(C)c(N2CCN(CC3CCCCC3)CC2)c1	0.28	i	-10	i	i	i	i	i	i
CCc1ccc(NC(=S)Nc2cc(C(=O)O)ccc2N2CC3CC(C2)c2cccc(=O)n2C3)cc1 (stereo not drawn)	0.02	i	-12	i	i	i	/	/	/
CCN(CC)c1ccc(CNc2ccc(Br)cn2)cc1	0.85	i	-7	i	i	i	i	i	i
CN1CCN(S(=O)(=O)c2ccc3c(c2)CC(=O)N3C)CC1	3	-10*	-7	i	i	i	35%*	i	i
COc1ccc(NC(=O)Cn2c(-c3ccccc3)cn(-c3ccc(C)cc3)c2=O)cc1	-0.02	i	-13	i	i	i	/	/	/
COc1ccc(CCNc2nc(C)nc3c2nnn3Cc2ccccc2)cc1	-0.11	i	-2	i	i	i	i	i	i
CCOCCCNCc1ccc(OC)cc1	1.4	i	-7	i	i	i	/	/	/
CC(=O)N1c2ccc3ccccc3c2C(C)CC12CCCCC2 (stereo not drawn)	-0.91	-12*	-15	i	i	i	68%*	i	48%*
CCSc1nc2sc3c(c2c(=O)[nH]1)CC(C)(CC)OC3 (stereo not drawn)	-0.28	i	-6	i	i	i	/	/	/
O=S(=O)(Nc1nc(SCc2ccc(Cl)cc2)n[nH]1)c1ccc(F)cc1	-10*	-11*	-6	i	i	i	28%*	38%*	42%*
CCN(CC)CCNC(=S)Nc1ccc2nc(N3CCCC3)cc(C)c2c1	0.24	-9.4*	-6	i	i	i	i	i	i
COc1ccc(C(=O)C2CCCN(C(=O)c3ccc4cc[nH]c4c3)C2)c(C)c1 (stereo not drawn)	-0.42	i	-21	i	i	i	i	i	i
CC(C)CN(CC(C)C)c1nn[nH]n1	/	/	/	i	/	/	/	/	/
COc1cccc(-c2cc(C(F)(F)F)n3ncc(C(=O)O)c3n2)c1	0.72	i	-7	i	i	i	/	/	/
CCNC(=O)c1ccccc1NC(=O)C1CC(=O)N(C(C)C)C1 (stereo not drawn)	-0.68	i	-2	i	i	i	/	/	/
COC(=O)c1sc(-c2ccc(C(C)(C)C)cc2)cc1NC(=O)CSCC(=O)O	0.82	i	-8	i	i	i	i	i	i
CCOc1ccc2[nH]c(=O)c(CN(Cc3cccs3)C(CC)c3nnnn3C(C)(C)CC)cc2c1 (stereo not drawn)	-0.23	i	-10	i	i	i	/	/	/
COc1ccc2c(c1)CCc1sc(NC(=O)c3ccco3)nc1-2	0.37	-8.4*	-14	i	i	i	26%*	i	i
CCN(N=Nc1cccc([N+](=O)[O-])c1)c1cccc([N+](=O)[O-])c1	-1.5	-11*	-11	i	i	i	59%*	i	40%*
CC(C)COc1ccc(C(=O)N(CC(=O)Nc2ccccc2C(F)(F)F)Cc2ccco2)cc1	0.57	i	-14	i	i	i	i	i	i
O=C(CC1Oc2ccccc2NC1=O)NCc1ccccc1 (stereo not drawn)	0.33	i	-2	i	i	i	/	/	/
SMILES	Kir21 block	KCNK9 inh	hERG rescue	KCNK3 block	KCNQ1 act	KCNQ1 block	KCNK9 block conf	Kir21 sel	KCNK9 uninduced
CC(=O)Nc1ccc2nc(C3CC3)n(Cc3ccc(Cl)cc3)c(=O)c2c1	0.01	i	-16	i	i	i	/	/	/
COC(CNS(=O)(=O)c1ccc(S(=O)(=O)NC2CC2)cc1)OC	-0.67	i	-8	i	i	i	/	/	/
c1ccc(CN2CCN(c3nc(-c4ccccc4)nc4ccccc34)CC2)cc1	0.9	-17*	-9	i	i	i	34%*	i	28%*
COc1ccccc1NC(=O)Nc1nnc(C(C)c2ccccc2)s1 (stereo not drawn)	-0.33	-10*	-11	i	i	i	56%*	i	24%*
O=C1ON=C(c2ccccc2)/C1=C/c1ccc(O)cc1	-6.8*	i	4	i	i	i	i	i	i
CSc1ccc(CN(C)CC(=O)Nc2ccc(C)cc2Br)cc1	1	i	-7	i	i	i	i	i	i
O=C(Cc1coc2cc3c(cc12)CCC3)OCc1cc(=O)n2c(n1)sc1ccccc12	1.5	i	-16	i	i	i	i	i	i
O=C(Nc1ccccc1)Nc1ccc(Br)cc1F	-0.79	i	-11	i	i	i	/	/	/
C=CCc1ccc(O)c(-c2ccc(O)c(CC=C)c2)c1	-2.6	-18*	-17	i	i	i	76%*	i	42%*
COc1cc(/C=C/C(=O)OCC(=O)NCCN2C(=O)CSC2=O)ccc1OCC#N	/	/	/	i	/	/	/	/	/
Cc1ccc(NC(=O)c2c(C(=O)Nc3ccccc3)sc3nc(C)cc(=O)n23)cc1	0.01	i	-11	i	i	i	/	/	/
Nc1ccc(C#Cc2ccc3oc4ccccc4c(=O)c3c2)cc1	-1.2	i	-9	i	i	i	/	/	/
Cc1ccc(C2=Nc3ccccc3SC(c3cccc([N+](=O)[O-])c3)C2)cc1 (stereo not drawn)	1.5	-13*	-5	-13*	i	i	71%*	i	40%*
O=C(CC1C[C@H](C(=O)N2CCOCC2)[C@@]2(CCC3CCCC3)c3[nH]c4ccccc4c3CCN2C1=O)NCCCn1ccnc1 (stereo partly drawn)	/	/	/	i	/	/	/	/	/
O=C(CCNC(=O)c1ccccc1Cl)Nc1nc(-c2ccc3ccccc3c2)cs1	-1.1	-8.2*	-8	i	i	i	42%*	i	i
O=C(COc1ccc([N+](=O)[O-])cc1)N(C1CCCCC1)C1CCS(=O)(=O)C1 (stereo not drawn)	-0.12	i	-15	i	i	i	/	/	/

Compound activity as filed in PubChem.
